{"source": "paper PMC6358549", "about": "(Molecular Metabolism, 2018)", "key": {"rat GIPR": {"tested_on": "rat GIPR", "details": "cited from earlier work"}, "healthy human volunteers": {"tested_on": "healthy human volunteers", "details": "cited from earlier work"}, "[1]": {"details": "general statement in the discussion, no reference given; cited from earlier work"}, "DIO mice": {"tested_on": "DIO mice", "experiment": "body weight change on chronic treatment of DIO mice", "format": "in vivo, mouse"}, "hGIPR [2]": {"target": "T1, hGIPR (Homo sapiens, UniProt P48546)", "T1 sequence (P48546 22-466)": "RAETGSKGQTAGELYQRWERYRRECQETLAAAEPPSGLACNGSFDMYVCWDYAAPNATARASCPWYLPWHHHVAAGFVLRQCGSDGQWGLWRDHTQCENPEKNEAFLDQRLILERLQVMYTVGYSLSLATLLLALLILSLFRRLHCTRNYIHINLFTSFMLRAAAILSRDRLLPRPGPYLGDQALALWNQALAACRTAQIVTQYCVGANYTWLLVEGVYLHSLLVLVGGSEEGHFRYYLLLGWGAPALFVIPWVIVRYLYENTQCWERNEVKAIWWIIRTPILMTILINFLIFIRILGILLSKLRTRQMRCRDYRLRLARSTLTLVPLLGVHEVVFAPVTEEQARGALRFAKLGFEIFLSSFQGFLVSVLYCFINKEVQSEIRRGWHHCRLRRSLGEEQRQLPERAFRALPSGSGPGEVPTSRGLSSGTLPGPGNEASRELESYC", "experiment": "cAMP-response-element luciferase reporter gene assay, agonism at human GIPR", "format": "cell-based", "details": "Figure 5B"}, "mouse GLP-1R": {"target": "T2, mouse GLP-1R (Mus musculus, UniProt O35659)", "T2 sequence (O35659 22-463)": "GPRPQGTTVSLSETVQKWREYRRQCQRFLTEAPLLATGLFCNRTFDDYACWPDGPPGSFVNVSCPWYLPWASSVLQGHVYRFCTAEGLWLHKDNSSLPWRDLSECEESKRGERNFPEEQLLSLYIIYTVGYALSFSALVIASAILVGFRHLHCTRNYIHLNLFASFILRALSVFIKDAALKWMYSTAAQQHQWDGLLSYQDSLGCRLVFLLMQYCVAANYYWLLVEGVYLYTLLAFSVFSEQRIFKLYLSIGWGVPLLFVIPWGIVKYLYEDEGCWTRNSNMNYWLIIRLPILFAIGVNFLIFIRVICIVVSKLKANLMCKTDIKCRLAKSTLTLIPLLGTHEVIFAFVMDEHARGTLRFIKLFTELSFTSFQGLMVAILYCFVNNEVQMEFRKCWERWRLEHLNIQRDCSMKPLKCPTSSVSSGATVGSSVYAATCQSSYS", "experiment": "luciferase reporter gene assay, antagonism at mouse GLP-1R", "format": "cell-based", "details": "native hormone at EC90; Figure 5E"}, "hGIPR [3]": {"target": "T1, hGIPR", "experiment": "luciferase reporter gene assay, antagonism at human GIPR", "format": "cell-based", "details": "co-incubated with native GIP at its EC50; 1% ovalbumin; Figure 5A", "summary_of_the_method": "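HEK293 or BHK cells overexpressing the human receptor with a CRE-linked firefly luciferase reporter were serum-deprived for 16 h. They were then incubated 5 h at 37 °C, 5% CO2 with native GIP at constant concentration plus serial dilutions of test compound. Luminescence was read after adding luciferase substrate. Each concentration was run in duplicate, and potency was fitted per experiment by non-linear three-parameter regression.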"}, "mGIPR": {"target": "T3, mGIPR (Mus musculus, UniProt Q0P543)", "T3 sequence (Q0P543 19-460)": "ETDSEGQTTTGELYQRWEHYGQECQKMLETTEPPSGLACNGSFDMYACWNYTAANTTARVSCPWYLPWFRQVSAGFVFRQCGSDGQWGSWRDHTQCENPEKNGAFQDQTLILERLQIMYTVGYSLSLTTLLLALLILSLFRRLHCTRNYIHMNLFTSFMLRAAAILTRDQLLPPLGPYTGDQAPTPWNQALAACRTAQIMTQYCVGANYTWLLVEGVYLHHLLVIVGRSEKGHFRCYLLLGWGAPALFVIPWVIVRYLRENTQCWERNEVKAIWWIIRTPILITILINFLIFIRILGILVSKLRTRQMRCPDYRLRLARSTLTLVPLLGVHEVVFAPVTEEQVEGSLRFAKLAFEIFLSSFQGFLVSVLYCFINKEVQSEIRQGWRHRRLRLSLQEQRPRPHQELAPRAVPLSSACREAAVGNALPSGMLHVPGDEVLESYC", "experiment": "cAMP-response-element luciferase reporter gene assay, agonism at mouse GIPR", "format": "cell-based", "details": "Figure 5D"}, "[4]": {"target": "mouse glucagon receptor (GcgR) (Mus musculus, UniProt Q61606)", "sequence (Q61606 27-485)": "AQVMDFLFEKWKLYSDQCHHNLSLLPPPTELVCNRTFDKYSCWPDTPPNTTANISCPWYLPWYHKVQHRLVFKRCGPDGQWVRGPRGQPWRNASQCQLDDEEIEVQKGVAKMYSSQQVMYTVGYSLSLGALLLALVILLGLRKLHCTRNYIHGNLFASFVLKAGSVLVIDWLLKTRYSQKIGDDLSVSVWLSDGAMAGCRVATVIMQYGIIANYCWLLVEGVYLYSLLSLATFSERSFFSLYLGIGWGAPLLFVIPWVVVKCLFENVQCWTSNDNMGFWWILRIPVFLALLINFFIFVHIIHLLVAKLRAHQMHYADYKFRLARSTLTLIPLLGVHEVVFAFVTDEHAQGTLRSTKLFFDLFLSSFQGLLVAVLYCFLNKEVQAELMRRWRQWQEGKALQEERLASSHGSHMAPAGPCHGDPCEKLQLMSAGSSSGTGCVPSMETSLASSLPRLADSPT", "experiment": "luciferase reporter gene assay, antagonism at mouse glucagon receptor", "format": "cell-based", "details": "native hormone at EC90; Figure 5"}, "[5]": {"experiment": "aqueous solubility and aggregation", "format": "physicochemical", "details": "statement in the discussion, method not given"}}, "note": "Read-outs that look alike come from different tables or passages of the source. No end group written: not given here.", "data": [{"substance": "hGIP (3–30)-NH2: peptide-based GIPR antagonist from the literature (EGTFISDYSIAMDKIHQQDFVNWLLAQK-NH2; UniProt P09681 54-81, looked up, fragment)", "values": [{"measurement": "affinity for the rat GIPR relative to hGIPR", "setting": "rat GIPR", "result": "substantially reduced affinity"}, {"measurement": "insulinotropic response to GIP co-infusion", "setting": "healthy human volunteers", "result": "blocked a majority of the insulinotropic response"}]}, {"substance": "Native, full-length GIP: native, full-length GIP", "values": [{"measurement": "aggregation in liquid formulations", "setting": "[1]", "result": "prone to aggregation"}, {"measurement": "aqueous solubility", "setting": "[1]", "result": "limited aqueous solubility"}]}, {"substance": "hGIP(5–42) N^αAc K10[γEγE-C16] Arg18 [acyl GIPR antagonist]", "values": [{"measurement": "change in body weight relative to vehicle controls", "setting": "DIO mice; daily sc 300 nmol/kg or 1 μmol/kg for ten days, N = 8", "result": "did not cause any measurable change in body weight"}, {"measurement": "partial agonism at hGIPR", "setting": "hGIPR [2]", "result": "did not exhibit any degree of partial agonism"}, {"measurement": "cross-reactive antagonism to mouse GLP-1R", "setting": "mouse GLP-1R", "result": "did not demonstrate any cross-reactive antagonism"}, {"measurement": "hGIPR antagonism", "setting": "hGIPR [3]", "result": "potent antagonism"}, {"measurement": "partial agonism at mGIPR", "setting": "mGIPR", "result": "did not exhibit any degree of partial agonism"}, {"measurement": "cross-reactive antagonism to mouse glucagon receptor (GcgR)", "setting": "[4]", "result": "did not demonstrate any cross-reactive antagonism"}, {"measurement": "aqueous solubility", "setting": "[5]", "result": "sufficient aqueous solubility"}]}, {"substance": "liraglutide [reference compound]", "values": [{"measurement": "body weight lowered by", "setting": "DIO mice; daily sc liraglutide 10 nmol/kg, Figure 5H", "result": 10.9, "unit": "%"}]}]}
